Assay outcomes: PubChem, several laboratories
Rad51 HR inh – Rad51 (human) homologous recombination inhibition; Q06609; hRad51 DNA strand exchange, fluorescence dequenching; inhibition, % at 10 µM; 200,000 tested, 0.085% active;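 active = inhibition above 40% at the single screening dose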
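Test system: preformed human Rad51 ssDNA filaments. Compound dosing: single dose, 10 µM final compound. Incubation: filaments 15 min 37 °C, then compound 30 min. Technique: FRET fluorescence dequenching, excitation 485 nm, emission 520 nm. Read-out basis: percent inhibition from fluorescence, normalised to plate control and blank means. Benchmarks: plate controls and plate blanks.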
HSF1 inhib – HSF1 inhibition; 300,000 tested, 0.77% active; activity change, negative = inhibition, % at 7.5 µM (by protocol); NIH3T3-HGL HSE-luciferase, MG132-induced, luminescence 8 h; hits give low values;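 active = more than half of replicate wells show activity change below -50%, luminescence cut by over half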;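 also: luciferase reports HSF-1 transcriptional activity via heat shock element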
HSV augment – increases HSV replication in cells; 220,000 tested, 0.005% active; HSV replication augmentation in cells, fold increase; AID 1956; maximum fold increase; in the data active = maximum fold increase above about 1.5; tested in PC3 cells
HSF-1 act – increases HSF-1 driven luciferase reporter signal; NIH3T3-HGL HSF-1 luciferase reporter, MG132, 8 h; 100% = twice DMSO control signal; activation, % at 9 µM; 300,000 tested, 1.7% active;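 active = mean replicate activation of at least 50% with a set share of replicates each reaching 50%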
Mdm2 ligase inh – Mdm2 E3 ligase (human) inhibition; signal enhancement, % at 5 µM; 210,000 tested, 0.11% active; Q00987; AID 1230; cell-based MDM2 ubiquitination luciferase reporter, 2 h; 0 = plate control, 100 = twice control, blank-subtracted;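 active = signal enhancement of 30% or more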;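 also: luminescence tracks abundance of the self-degrading MDM2-luciferase fusion protein; higher signal means inhibition of MDM2 E3 ligase activity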
Target sequence (Q00987 whole entry, looked up, the tested form may be a part): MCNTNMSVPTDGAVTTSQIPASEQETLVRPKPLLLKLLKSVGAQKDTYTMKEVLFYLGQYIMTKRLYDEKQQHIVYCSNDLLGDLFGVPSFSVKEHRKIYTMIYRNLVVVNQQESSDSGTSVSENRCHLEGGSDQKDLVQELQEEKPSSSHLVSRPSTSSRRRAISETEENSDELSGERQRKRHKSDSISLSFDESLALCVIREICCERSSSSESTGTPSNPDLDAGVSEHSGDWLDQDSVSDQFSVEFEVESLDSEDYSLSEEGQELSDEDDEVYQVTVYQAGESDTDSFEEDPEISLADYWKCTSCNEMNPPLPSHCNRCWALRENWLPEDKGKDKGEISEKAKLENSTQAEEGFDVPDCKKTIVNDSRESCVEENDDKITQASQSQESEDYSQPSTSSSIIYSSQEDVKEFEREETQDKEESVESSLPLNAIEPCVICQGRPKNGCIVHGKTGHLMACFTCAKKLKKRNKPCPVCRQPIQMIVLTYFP
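Test system: stable mammalian line carrying autodegrading MDM2–luciferase fusion reporter; quantity: 2000 cells in each well; times: 4 h cell settling then 2 h compound exposure, 37 °C; detection: luminescence with SteadyLite reagent, 15 min at room temperature; evaluation: percent signal gain over controls, blank-subtracted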
Hsp70 activator – Hsp70 transcriptional activation, primary screen | HeLa Hsp70 promoter luciferase reporter, luminescence; scaled: vehicle 0, proteasome-inhibitor control 100% | AID 1203 | activation, % at 10 µM | 200,000 tested, 0.04% active;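 active = activation above the mean across all tested compounds plus 3 SD, cutoff set per campaign, cut at about 5.5% in these data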
Large screens that a line does not name were inactive. Sampled rows, rich in hits. Any-hit rate of the full collection: about 2.6%.

CCC(=O)Nc1cc2nn(-c3ccc(C)cc3)nc2cc1C	HSF1 inhib -62
CC(C)(C)N1CCC1CN (configuration not stated)	none (no result: HSF1 inhib, HSF-1 act, Hsp70 activator)
CSc1nsc(SCC(=O)Nc2cccc(C(=O)O)c2)n1	none (no result: Rad51 HR inh, HSV augment, Mdm2 ligase inh, Hsp70 activator)
CCN(CC)CCCN(C(=O)c1ccco1)c1nc(-c2ccc(Cl)cc2)cs1	none (no result: Rad51 HR inh, HSV augment, Mdm2 ligase inh, Hsp70 activator)
O=C(NCc1ccncc1)C1CCN(S(=O)(=O)c2cccc(C(F)(F)F)c2)CC1	HSF1 inhib -53.3 (no result: Rad51 HR inh, HSV augment, Mdm2 ligase inh, Hsp70 activator)
Cc1cc(C)cc(NC(=O)C2CCCN(c3ncccn3)C2)c1 (configuration not stated)	none (no result: Rad51 HR inh, HSV augment, Mdm2 ligase inh, Hsp70 activator)
CCC[N+]1(CC#CC(O)(c2ccccc2)C2CCCCC2)CCCCC1 (configuration not stated)	none (no result: Rad51 HR inh, Hsp70 activator)
Cc1c(C(=O)OCC2CCCO2)[nH]c2c1C(=O)CC(c1ccco1)C2 (configuration not stated)	HSF-1 act 57
Cn1c(=O)c2sccc2n2c(CCCC(=O)NCc3ccco3)nnc12	none (no result: Rad51 HR inh, HSV augment, Mdm2 ligase inh, Hsp70 activator)
CC(Sc1nc(-c2ccccc2)cc(C(F)(F)F)n1)C(=O)Nc1sc2c(c1C#N)CCC2 (configuration not stated)	HSF-1 act 57
Cc1ccccc1CSc1nnc(-c2ccncc2)n1C	none (no result: Rad51 HR inh, HSV augment, Mdm2 ligase inh, Hsp70 activator)
COc1ccc(CNC(=O)C2CCCN(S(=O)(=O)c3ccc4c(c3)C(C)(C)C(=O)N4C)C2)cc1 (configuration not stated)	none (no result: Rad51 HR inh, HSV augment, Mdm2 ligase inh, Hsp70 activator)
CN(C(=O)c1ccco1)c1nc(-c2ccc(F)cc2)cs1	HSF-1 act 83 (no result: Rad51 HR inh, HSV augment, Mdm2 ligase inh, Hsp70 activator)
CC1CC(C)CN(C(=O)/C=C/c2ccc([N+](=O)[O-])s2)C1 (configuration not stated)	HSF-1 act 74.9
S=C(NCCc1ccccc1)N/N=C/C1CCCCC1	none
O=C(Cn1c(/C=C/c2ccccc2)nc2ccccc21)Nc1ccc(F)cc1	HSF-1 act 56.8
Cc1cccc(NC(=S)N2CCN(C(=O)c3ccco3)CC2)c1C	HSF-1 act 60.5 (no result: Rad51 HR inh, HSV augment, Mdm2 ligase inh, Hsp70 activator)
CSCC[C@H](NC(=O)[C@@H]1Cc2ccccc2CN1)C(=O)NC[C@H]1CC[C@H](C(=O)O)CC1	none (no result: Rad51 HR inh, HSV augment, Mdm2 ligase inh, Hsp70 activator)
Cc1ccc(OCC(=O)Nc2c[nH]c(=O)[nH]c2=O)cc1C	HSF1 inhib -52
CCSc1nc(-c2ccccc2)nc(C(Cl)Cl)n1	HSF-1 act 57
O=C(CCl)N=c1sccn1Cc1ccccc1Cl	none (no result: HSF1 inhib, HSF-1 act, Hsp70 activator)
COCc1cc(C)nc(SCC(=O)Nc2ccc3c(c2)OCCO3)c1C#N	none (no result: Rad51 HR inh, HSV augment, Mdm2 ligase inh, Hsp70 activator)
CCCCn1c(N)c(N(CC(C)C)C(=O)c2ccc(-c3ccc([N+](=O)[O-])cc3)o2)c(=O)[nH]c1=O	none (no result: Rad51 HR inh, HSV augment, Mdm2 ligase inh, Hsp70 activator)
CCOC(=O)C(c1ccccc1)C(Nc1ccc(F)cc1)c1ccccn1 (configuration not stated)	none (no result: Hsp70 activator)
CC(C)c1nc(CNC(=O)C2CCC(=O)N(CCc3ccc(Cl)cc3)C2)no1 (configuration not stated)	none (no result: Rad51 HR inh, HSV augment, Mdm2 ligase inh, Hsp70 activator)
COc1ccc(/C=N/Nc2ccc(C(=O)O)cc2)cc1Br	HSF1 inhib -78
O=C(Nc1ccccc1Cl)c1cc(=O)c2ccccc2o1	none (no result: Rad51 HR inh, HSV augment, Mdm2 ligase inh, Hsp70 activator)
NC(=O)c1ccccc1N/C=C/C(=O)c1ccc(Cl)cc1	none
CCn1c(SCC(=O)NC2CCCC2)nnc1-c1cccnc1	none (no result: Rad51 HR inh, HSV augment, Mdm2 ligase inh, Hsp70 activator)
Cc1cccc(NC(=O)c2cc(-c3ccc(C)c(C)c3O)n[nH]2)c1	none (no result: Rad51 HR inh, HSV augment, Mdm2 ligase inh, Hsp70 activator)
CCOc1cc(/C=N/O)cc(Br)c1OCC	none
CC(=O)N1CCn2c3ccc(C)cc3c3cccc1c32	HSF-1 act 65
O=c1c(-c2nc3ccccc3s2)cccn1Cc1ccc(Cl)cc1	HSF-1 act 88.5
Cc1ccccc1CN1CCc2cc([N+](=O)[O-])ccc21	none (no result: Rad51 HR inh, HSV augment, Mdm2 ligase inh, Hsp70 activator)
CN1CCN(c2ccc(Nc3ccnc4cc(Cl)ccc34)cc2)CC1	HSF-1 act 52 (no result: Rad51 HR inh, HSV augment, Mdm2 ligase inh, Hsp70 activator)
COC(=O)c1cccc(NC(=O)CN2CCN(Cc3ccccc3)CC2)c1	HSF1 inhib -62.0
O=C(O)c1ccc(N/N=C/c2ccc(-c3ccccc3)cc2)cc1	none
Cc1ccc(C(=O)NN2C(=O)C3C(C2=O)C2C=CC3C23CC3)cc1 (configuration not stated)	none
CCOC(=O)C1CN(S(=O)(=O)c2cc(OC)ccc2OC)C1	none (no result: Rad51 HR inh, HSV augment, Mdm2 ligase inh, Hsp70 activator)
N#Cc1ccc(Cl)cc1NC(=O)COC(=O)c1ccc(S(=O)(=O)N2CCCC2)cc1	HSF-1 act 55 (no result: Rad51 HR inh, HSV augment)
CC(C)c1[nH]nc2c1C(c1cccnc1)C(C#N)=C(N)O2 (configuration not stated)	none
O=c1[nH]c2ccc([N+](=O)[O-])cc2nc1/C=C(\O)c1ccccc1	HSV augment 1.6 (no result: Mdm2 ligase inh, Hsp70 activator)
O=C(N/N=C/c1cccnc1)c1ccc2c(c1)OCCO2	HSF1 inhib -63
